The source of these data is ChEMBL document CHEMBL4049423, “Discovery of Novel 1,4-Diacylpiperazines as Selective and Cell-Active eIF4A3 Inhibitors” (J Med Chem, 2017).

pIC50, pKd: −log10 of the molar value.

Assay [1] addresses T1, ATP-dependent RNA helicase DHX29 (Homo sapiens, UniProt Q7Z478).
T1 sequence (Q7Z478 whole entry): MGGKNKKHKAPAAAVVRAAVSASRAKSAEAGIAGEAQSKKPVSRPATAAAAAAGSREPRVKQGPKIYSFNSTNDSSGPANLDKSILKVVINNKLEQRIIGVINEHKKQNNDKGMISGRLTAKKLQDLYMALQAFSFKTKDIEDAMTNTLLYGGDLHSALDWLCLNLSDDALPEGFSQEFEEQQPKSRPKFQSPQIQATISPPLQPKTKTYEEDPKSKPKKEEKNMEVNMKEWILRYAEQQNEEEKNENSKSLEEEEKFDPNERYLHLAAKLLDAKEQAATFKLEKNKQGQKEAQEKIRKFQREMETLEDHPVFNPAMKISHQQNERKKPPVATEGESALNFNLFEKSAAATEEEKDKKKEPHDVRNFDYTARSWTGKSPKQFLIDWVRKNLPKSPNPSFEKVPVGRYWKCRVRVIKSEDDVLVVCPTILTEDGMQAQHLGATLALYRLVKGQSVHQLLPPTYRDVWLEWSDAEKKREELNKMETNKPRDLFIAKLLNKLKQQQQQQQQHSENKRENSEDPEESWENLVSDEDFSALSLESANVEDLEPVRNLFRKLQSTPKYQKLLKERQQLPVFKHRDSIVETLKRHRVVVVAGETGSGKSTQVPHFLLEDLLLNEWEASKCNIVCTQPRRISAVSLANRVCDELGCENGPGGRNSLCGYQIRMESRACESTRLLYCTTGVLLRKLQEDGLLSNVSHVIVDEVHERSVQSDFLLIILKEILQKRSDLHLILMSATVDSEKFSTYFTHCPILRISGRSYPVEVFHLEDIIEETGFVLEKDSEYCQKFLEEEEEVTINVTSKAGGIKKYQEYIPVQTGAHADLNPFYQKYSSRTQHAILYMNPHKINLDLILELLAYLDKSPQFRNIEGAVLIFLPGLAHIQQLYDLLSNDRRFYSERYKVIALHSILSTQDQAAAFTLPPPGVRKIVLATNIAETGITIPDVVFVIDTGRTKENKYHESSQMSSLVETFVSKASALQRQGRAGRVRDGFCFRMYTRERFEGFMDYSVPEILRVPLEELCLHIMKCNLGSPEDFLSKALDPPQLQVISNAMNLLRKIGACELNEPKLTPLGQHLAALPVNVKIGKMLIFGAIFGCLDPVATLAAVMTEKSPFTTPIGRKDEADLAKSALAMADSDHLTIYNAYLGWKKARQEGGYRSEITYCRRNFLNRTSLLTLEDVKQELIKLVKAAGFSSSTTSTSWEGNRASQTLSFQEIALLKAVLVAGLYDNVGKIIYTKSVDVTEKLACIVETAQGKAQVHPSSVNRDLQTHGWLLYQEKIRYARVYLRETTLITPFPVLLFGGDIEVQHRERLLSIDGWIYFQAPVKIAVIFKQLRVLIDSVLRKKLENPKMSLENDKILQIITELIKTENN
Description: Inhibition of human recombinant full-length FLAG-His-tagged DHX29 RNA dependent ATPase activity expressed in baculovirus infected Sf9 insect cells using single stranded poly(U) RNA as substrate after 30 mins by ADP-Glo luminescence assay. The essentials:
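DHX29 was Ni-NTA and Superdex 200 purified and used at 6.4 nM. Substrates were 30 μM ATP and 1.8 μg/mL poly(U), both at Km. Run in pH 7.5 Tris/MgCl2/KCl/DTT/Tween20 buffer, started with enzyme, 30 min at room temperature. ADP detected by ADP-Glo luminescence, with no-enzyme wells as 100% inhibition.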

For assay [2], the target named is T2, Eukaryotic initiation factor 4A-III (Homo sapiens, UniProt P38919). Kind of assay: Binding affinity to full-length human recombinant His6-tagged eIF4A3 expressed in Escherichia coli BL21(DE3) assessed as dissociation half life by surface plasmon resonance assay. The essentials:
(§1)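 eIF4A3 amine-coupled to a CM7 sensor chip (5000–10 000 RU) in HBS-P+ with 1 mM DTT. Binding was run at 25 °C in 20 mM Tris-HCl pH 8.0, 150 mM NaCl, 0.2 mM TCEP, 0.02% P20 and 1–2% DMSO. Compound series of 6–12 concentrations were injected for 60–120 s at 50 μL/min, with dissociation followed for 120–1200 s. Sensorgrams were double-referenced and globally fitted to a 1:1 model.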

Assay [3] addresses T2, Eukaryotic initiation factor 4A-III. Description: Binding affinity to full-length human recombinant His6-tagged eIF4A3 expressed in Escherichia coli BL21(DE3) by surface plasmon resonance assay. In short, it runs like this: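 eIF4A3 immobilized on CM7 chip by amine coupling (5000–10 000 RU) in HBS-P+ with 1 mM DTT. Binding run at 25 °C in 20 mM Tris-HCl pH 8.0, 150 mM NaCl, 0.2 mM TCEP, 0.02% P20, 1−2% DMSO. Compound injected at 6−12 concentrations for 60−120 s at 50 μL/min, dissociation followed 120−1200 s. Sensorgrams double-referenced, globally fitted to 1:1 model.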

For assay [4], the target named is Eukaryotic initiation factor 4A-I (Homo sapiens, UniProt P60842). Description: Inhibition of eIF4G-induced full-length human recombinant His6-tagged eIF4A1 RNA dependent ATPase activity expressed in Escherichia coli BL21(DE3) using single stranded poly(U) RNA as substrate after 40 mins by ADP-Glo luminescence assay. The essentials:
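100 nM eIF4A1 with equimolar eIF4B and eIF4G, 35 μM ATP and 1.5 μg/mL poly(U), both at Km. Buffer: Tris-HCl pH 7.5, MgCl2, KCl, DTT, Tween20. The reaction was started with enzyme and run 40 min at room temperature, with ADP read by ADP-Glo luminescence. No-enzyme wells were set as 100% inhibition.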

Assay [5] has as its target T2, Eukaryotic initiation factor 4A-III. Kind of assay: Binding affinity to full-length human recombinant His6-tagged eIF4A3 expressed in Escherichia coli BL21(DE3) assessed as association rate constant by surface plasmon resonance assay. The essentials:
as §1

For assay [6] the target is unchanged. Description: Inhibition of MLN51-induced full-length human recombinant His6-tagged eIF4A3 RNA dependent ATPase activity expressed in Escherichia coli BL21(DE3) using single stranded poly(U) RNA as substrate after 30 mins by ADP-Glo luminescence assay. The essentials: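 ADP-Glo luminescence read-out with 150 nM eIF4A3 plus an equimolar amount of MLN51. Substrates were 35 μM ATP and 1.5 μg/mL poly(U), both at Km. Buffer: 20 mM Tris-HCl pH 7.5, 2.5 mM MgCl2, 100 mM KCl, 1 mM DTT, 0.01% Tween20. Enzyme was added last to start the reaction, then incubated 30 min at room temperature. No-enzyme wells were taken as 100% inhibition and the complete reaction as 0%.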

The target is the same in assay [7]. Description: Binding affinity to full-length human recombinant His6-tagged eIF4A3 expressed in Escherichia coli BL21(DE3) assessed as dissociation rate constant by surface plasmon resonance assay. In short, it runs like this: as §1
On the technique in general: Surface plasmon resonance follows binding to a sensor surface in real time, without labels.

The target is the same in assay [8]. Kind of assay: Inhibition of eIF4A3 (unknown origin) expressed in HEK293T cells assessed as NMD suppression at 3 uM after 6 hrs by luciferase reporter gene assay relative to control. The format is cell-based. The essentials: (§2)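 HEK293T cells were co-transfected (Lipofectamine LTX) with the pGL4.12 SV40-Luc2CP-BGG NMD reporter and a pRL-TK renilla control. After 24 h of transfection, cells were treated with compound for 6 h. Firefly/renilla luciferase ratio was measured by dual-luciferase assay and normalized to DMSO-treated cells, n = 2.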
(A reporter such as luciferase makes a cellular process visible.)

Assay [9] has the same target. Kind of assay: Inhibition of eIF4A3 (unknown origin) expressed in HEK293T cells assessed as NMD suppression at 10 uM after 6 hrs by luciferase reporter gene assay relative to control. It counts as cell-based. The essentials:
as §2

Assay [10] addresses Eukaryotic initiation factor 4A-II (Homo sapiens, UniProt Q14240). Description: Inhibition of eIF4G-induced human recombinant His6-tagged eIF4A2 RNA dependent ATPase activity using single stranded poly(U) RNA as substrate after 40 mins by ADP-Glo luminescence assay. In short, it runs like this:
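eIF4A2 was a purchased His-tagged human protein, used at 100 nM with equimolar eIF4B and eIF4G. Substrates were 20 μM ATP and 3.0 μg/mL poly(U), both at Km. The reaction was started with enzyme in Tris-HCl pH 7.5/MgCl2/KCl/DTT/Tween20 buffer and run 40 min at room temperature. ADP-Glo read-out, with the no-enzyme control set as 100% inhibition.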
A general note: In ADP-Glo the light output rises with the ADP produced.

Assay [11] has as its target U5 small nuclear ribonucleoprotein 200 kDa helicase (Homo sapiens, UniProt O75643). Kind of assay: Inhibition of human recombinant full-length His-tagged BRR2 RNA dependent ATPase activity expressed in baculovirus infected Sf9 insect cells using single stranded poly(U) RNA as substrate after 30 mins by ADP-Glo luminescence assay. The essentials:
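BRR2 was Ni-NTA and gel-filtration purified and used at 6.25 nM. Substrates were 20 μM ATP and 2.5 μg/mL poly(U), both at Km. Buffer: 20 mM Tris-HCl pH 7.5, 2.5 mM MgCl2, 100 mM KCl, 1 mM DTT, 0.01% Tween20. Started with enzyme and incubated 30 min at room temperature, with ADP-Glo luminescence read-out.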

T2 sequence (P38919 whole entry): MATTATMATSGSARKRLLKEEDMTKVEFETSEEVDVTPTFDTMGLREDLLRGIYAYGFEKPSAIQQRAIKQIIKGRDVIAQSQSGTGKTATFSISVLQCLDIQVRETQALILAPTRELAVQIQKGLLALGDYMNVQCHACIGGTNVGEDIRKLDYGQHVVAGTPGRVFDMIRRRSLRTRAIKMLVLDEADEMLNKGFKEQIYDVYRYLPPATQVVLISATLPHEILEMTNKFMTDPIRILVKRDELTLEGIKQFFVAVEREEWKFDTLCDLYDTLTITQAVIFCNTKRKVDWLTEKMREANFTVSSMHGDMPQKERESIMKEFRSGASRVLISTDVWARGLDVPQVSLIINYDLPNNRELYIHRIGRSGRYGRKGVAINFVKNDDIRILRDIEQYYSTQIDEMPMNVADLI
Sequence of Eukaryotic initiation factor 4A-II (Q14240 whole entry): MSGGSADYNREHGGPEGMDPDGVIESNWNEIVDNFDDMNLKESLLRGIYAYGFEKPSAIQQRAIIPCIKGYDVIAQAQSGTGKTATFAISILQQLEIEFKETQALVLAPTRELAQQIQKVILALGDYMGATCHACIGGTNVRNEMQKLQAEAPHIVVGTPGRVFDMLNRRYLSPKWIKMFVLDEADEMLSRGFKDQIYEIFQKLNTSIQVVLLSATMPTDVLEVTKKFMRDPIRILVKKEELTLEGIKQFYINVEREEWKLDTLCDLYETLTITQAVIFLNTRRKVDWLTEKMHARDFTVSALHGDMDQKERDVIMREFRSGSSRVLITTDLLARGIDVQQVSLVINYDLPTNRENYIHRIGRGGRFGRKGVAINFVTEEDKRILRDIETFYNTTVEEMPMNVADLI
Sequence of U5 small nuclear ribonucleoprotein 200 kDa helicase (O75643 whole entry): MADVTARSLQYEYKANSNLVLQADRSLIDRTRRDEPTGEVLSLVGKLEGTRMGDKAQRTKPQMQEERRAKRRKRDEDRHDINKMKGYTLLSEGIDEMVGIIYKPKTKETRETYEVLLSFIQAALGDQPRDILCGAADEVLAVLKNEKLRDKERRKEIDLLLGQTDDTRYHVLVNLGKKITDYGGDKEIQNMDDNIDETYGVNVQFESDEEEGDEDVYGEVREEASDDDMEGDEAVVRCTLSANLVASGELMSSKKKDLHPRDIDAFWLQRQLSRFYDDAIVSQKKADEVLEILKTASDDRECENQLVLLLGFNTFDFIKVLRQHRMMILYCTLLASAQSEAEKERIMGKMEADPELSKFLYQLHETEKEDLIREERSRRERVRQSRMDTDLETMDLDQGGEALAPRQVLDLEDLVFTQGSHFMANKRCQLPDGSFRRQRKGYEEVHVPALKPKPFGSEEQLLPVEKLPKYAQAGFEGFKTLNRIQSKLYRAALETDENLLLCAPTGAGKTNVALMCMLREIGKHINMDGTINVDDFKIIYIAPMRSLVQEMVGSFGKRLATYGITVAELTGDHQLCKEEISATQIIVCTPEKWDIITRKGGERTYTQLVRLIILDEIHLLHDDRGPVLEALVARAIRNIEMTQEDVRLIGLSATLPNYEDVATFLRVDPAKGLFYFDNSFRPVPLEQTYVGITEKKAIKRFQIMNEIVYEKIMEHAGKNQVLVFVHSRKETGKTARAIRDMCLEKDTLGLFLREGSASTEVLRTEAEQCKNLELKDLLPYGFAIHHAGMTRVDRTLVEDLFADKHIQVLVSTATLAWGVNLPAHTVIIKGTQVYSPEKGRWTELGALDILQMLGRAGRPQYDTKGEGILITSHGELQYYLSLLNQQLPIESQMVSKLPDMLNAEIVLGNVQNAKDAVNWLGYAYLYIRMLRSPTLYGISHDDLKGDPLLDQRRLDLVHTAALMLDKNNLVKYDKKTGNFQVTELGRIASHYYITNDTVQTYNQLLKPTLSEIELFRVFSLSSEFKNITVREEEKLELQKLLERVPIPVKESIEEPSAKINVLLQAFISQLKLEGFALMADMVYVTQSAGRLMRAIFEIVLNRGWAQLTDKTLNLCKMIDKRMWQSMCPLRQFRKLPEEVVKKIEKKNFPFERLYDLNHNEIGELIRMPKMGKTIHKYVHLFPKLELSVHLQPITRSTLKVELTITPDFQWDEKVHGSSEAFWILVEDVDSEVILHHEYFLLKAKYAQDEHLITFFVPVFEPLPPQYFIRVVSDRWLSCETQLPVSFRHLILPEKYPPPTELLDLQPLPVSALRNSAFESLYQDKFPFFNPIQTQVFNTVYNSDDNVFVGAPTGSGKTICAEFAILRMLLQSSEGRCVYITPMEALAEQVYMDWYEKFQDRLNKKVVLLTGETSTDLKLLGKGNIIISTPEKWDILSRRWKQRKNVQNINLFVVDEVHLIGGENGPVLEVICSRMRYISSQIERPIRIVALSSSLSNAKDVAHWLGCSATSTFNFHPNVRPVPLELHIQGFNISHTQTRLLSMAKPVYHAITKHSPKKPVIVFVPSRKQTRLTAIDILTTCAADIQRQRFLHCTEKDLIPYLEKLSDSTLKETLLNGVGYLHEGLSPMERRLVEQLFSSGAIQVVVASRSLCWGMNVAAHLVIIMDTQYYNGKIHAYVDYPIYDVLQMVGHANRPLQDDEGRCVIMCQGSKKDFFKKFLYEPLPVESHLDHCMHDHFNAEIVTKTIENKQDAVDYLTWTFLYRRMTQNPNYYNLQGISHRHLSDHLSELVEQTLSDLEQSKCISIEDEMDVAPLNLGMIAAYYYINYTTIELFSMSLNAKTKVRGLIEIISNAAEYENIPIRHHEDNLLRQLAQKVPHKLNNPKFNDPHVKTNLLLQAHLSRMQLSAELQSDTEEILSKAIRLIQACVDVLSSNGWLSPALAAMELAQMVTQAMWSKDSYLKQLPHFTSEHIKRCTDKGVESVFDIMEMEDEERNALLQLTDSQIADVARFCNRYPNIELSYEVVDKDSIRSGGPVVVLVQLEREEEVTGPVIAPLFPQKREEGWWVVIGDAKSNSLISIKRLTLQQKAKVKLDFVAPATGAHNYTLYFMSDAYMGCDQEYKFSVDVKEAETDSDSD
Sequence of Eukaryotic initiation factor 4A-I (P60842 whole entry): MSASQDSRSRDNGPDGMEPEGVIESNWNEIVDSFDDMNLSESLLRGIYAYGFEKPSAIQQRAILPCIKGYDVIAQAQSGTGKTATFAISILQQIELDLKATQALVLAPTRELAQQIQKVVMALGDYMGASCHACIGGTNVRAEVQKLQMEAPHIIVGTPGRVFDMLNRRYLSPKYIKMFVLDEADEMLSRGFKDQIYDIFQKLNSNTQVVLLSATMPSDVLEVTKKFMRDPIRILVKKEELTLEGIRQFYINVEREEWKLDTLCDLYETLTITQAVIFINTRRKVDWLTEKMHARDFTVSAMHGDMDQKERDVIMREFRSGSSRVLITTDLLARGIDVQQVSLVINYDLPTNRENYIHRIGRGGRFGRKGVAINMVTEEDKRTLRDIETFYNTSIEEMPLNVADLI

On to `Cc1c(C(=O)N2CCN(C(=O)c3ccc(Br)cc3)[C@@H](c3ccc(Cl)cc3)C2)cnn1-c1cccc(C#N)c1`, for which the pIC50 – broadly, the IC50 on a negative log10 scale, so that one unit is a factor of ten – in assay [1] is under 4.00; in assay [4], under 4.00; in [6], 6.59; in assay [10], under 4.00; in [11], under 4.00. Also, the T1/2 in [2] was found to be 16.8 min. The negative logarithm of the Kd (pKd) (usually the negative decadic logarithm of the Kd, by convention in mol/L) in assay [3] was 7.37. Besides, the K turned out to be 1.6 ×10⁴ /M/s in [5] and 6.9 ×10⁻⁴ /s in [7]. In addition, the values for the fold change (FC) in assay [8] and in assay [9] were 2.72 and 3.69, respectively.
